Experimental data reported in ChEMBL document CHEMBL1138683 (J Med Chem, 2004).

Experiments:
[1] = Anti convulsant activity administered intra peritoneally to mouse for toxicity at 4 hr with dose of 30 mg/kg; 0/2= No of animals exhibiting toxicity /No of animals tested; format: organism-based; set-up: dose 30 mg/kg; conditions: in vivo, ip
[2] = tested on: Mus musculus; assay: Anti convulsant activity administered intra peritoneally to mouse at maximal electroshock test at 0.5 hr after the drug administered with dose of 100 mg/kg; 0/3= No of animals protected /No of animals tested; format: functional
[3] = tested on: Rattus norvegicus; assay: Anticonvulsant activity after oral administration of 50 mg/kg dose after 4 hr in rats; + means 25% of the animal protected; format: functional, organism-based; set-up: dose 50 mg/kg
Outline: (§1)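 Rats dosed orally with compound dissolved or suspended in 0.5% methylcellulose (0.04 mL per 10 g body weight). Anticonvulsant protection (MES or scMet) and toxicity scored at 15 min, 30 min, 1 h, 2 h and 4 h after dosing. Graded in steps of 25% of animals protected or showing toxicity.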

[4] = tested on: Mus musculus; assay: Anti convulsant activity administered intra peritoneally to mouse at maximal electroshock test at 4 hr after the drug administered with dose of 30 mg/kg; 0/1= No of animals protected /No of animals tested; format: functional
[5] = tested on: Mus musculus; assay: Anti convulsant activity administered intra peritoneally to mouse for subcutaneous metrazol test at 0.5 hr with dose of 100 mg/kg; 0/1= No of animals protected /No of animals tested; format: functional
[6] = tested on: Mus musculus; assay: Anti convulsant activity administered intra peritoneally to mouse at maximal electroshock test at 4 hr after the drug administered with dose of 300 mg/kg; 0/1= No of animals protected /No of animals tested; format: functional
[7] = tested on: Mus musculus; assay: Anti convulsant activity administered intra peritoneally to mouse for subcutaneous metrazol test at 4 hr with dose of 300 mg/kg; 0/1= No of animals protected /No of animals tested; format: functional
[8] = tested on: Mus musculus; assay: Anti convulsant activity administered intra peritoneally to mouse for subcutaneous metrazol test at 4 hr after the drug administered with dose of 100 mg/kg; 0/1= No of animals protected /No of animals tested; format: functional
[9] = tested on: Mus musculus; assay: Anti convulsant activity administered intra peritoneally to mouse for subcutaneous metrazol test at 0.5 h with dose of 300 mg/kg; 0/1= No of animals protected /No of animals tested; format: functional
[10] = tested on: Mus musculus; assay: Anti convulsant activity administered intra peritoneally to mouse at maximal electroshock test at 0.5 hr after the drug administered with dose of 300 mg/kg; 1/1= No of animals protected /No of animals tested; format: functional
[11] = Anti convulsant activity administered intra peritoneally to mouse for toxicity at 4 hr with dose of 100 mg/kg; 1/4= No of animals exhibiting toxicity /No of animals tested; format: organism-based; set-up: dose 100 mg/kg; conditions: in vivo, ip
[12] = tested on: Rattus norvegicus; assay: Anticonvulsant activity after oral administration of 50 mg/kg dose after 30 min in rats; + means 25% of animals protected; format: functional, organism-based; set-up: dose 50 mg/kg
Outline: (§2)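 Oral dosing of rats at a single dose, compound dissolved or suspended in 0.5% methylcellulose. Protection in the MES or scMet test checked 15 min, 30 min, 1 h, 2 h and 4 h after dosing. Scored as 25/50/75/100% of animals protected (+ to ++++), – for none.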

[13] = tested on: Mus musculus; assay: Anti convulsant activity administered intra peritoneally to mouse at maximal electroshock test at 0.5 h after the drug administered with dose of 30 mg/kg; 0/1= No of animals protected /No of animals tested; format: functional
[14] = tested on: Mus musculus; assay: Anti convulsant activity administered intra peritoneally to mouse for subcutaneous metrazol test at 0.5 hr with dose of 30 mg/kg; 0/1= No of animals protected /No of animals tested; format: functional
[15] = tested on: Rattus norvegicus; assay: Anticonvulsant activity after oral administration of 50 mg/kg dose after 30 min in rats; +means 25% of animal protected; format: functional, organism-based; set-up: dose 50 mg/kg; outline: as §1
[16] = tested on: Mus musculus; assay: Anti convulsant activity administered intra peritoneally to mouse for subcutaneous metrazol test at 4 hr after the drug administered with dose of 30 mg/kg; 0/1= No of animals protected /No of animals tested; format: functional; conditions: route intraperitoneal
[17] = tested on: Rattus norvegicus; assay: Anticonvulsant activity after oral administration of 50 mg/kg dose after 2 hr in rats; ++ means 50% of animals protected; format: functional, organism-based; set-up: dose 50 mg/kg; outline: as §2
[18] = Anti convulsant activity administered intra peritoneally to mouse for toxicity at 4 hr with dose of 300 mg/kg; 0/2= No of animals exhibiting toxicity /No of animals tested; format: organism-based; set-up: dose 300 mg/kg; conditions: in vivo, ip
[19] = tested on: Rattus norvegicus; assay: Anticonvulsant activity after oral administration of 50 mg/kg dose after 1 hr in rats; +means25% of animals protected; format: functional, organism-based; set-up: dose 50 mg/kg; outline: as §2
[20] = Anti convulsant activity administered intra peritoneally to mouse for toxicity at 0.5 hr with dose of 30 mg/kg; 0/4= No of animals exhibiting toxicity /No of animals tested; format: organism-based; set-up: dose 30 mg/kg; conditions: in vivo, ip
[21] = Anti convulsant activity administered intra peritoneally to mouse for toxicity at 0.5 hr with dose of 300 mg/kg; 4/4= No of animals exhibiting toxicity /No of animals tested; format: organism-based; set-up: dose 300 mg/kg; conditions: in vivo, ip
[22] = Anti convulsant activity administered intra peritoneally to mouse for toxicity at 0.5 hr with dose of 100 mg/kg; 0/8= No of animals exhibiting toxicity /No of animals tested; format: organism-based; set-up: dose 100 mg/kg; conditions: in vivo, ip
[23] = tested on: Mus musculus; assay: Anti convulsant activity administered intra peritoneally to mouse at maximal electroshock test at 4 hr after the drug administered with dose of 100 mg/kg; 0/3= No of animals protected /No of animals tested; format: functional
[24] = Anti convulsant activity administered intra peritoneally to mouse for toxicity at 0.5 hr with dose of 300 mg/kg; 2/4= No of animals exhibiting toxicity /No of animals tested; format: organism-based; set-up: dose 300 mg/kg; conditions: in vivo, ip
[25] = Anti convulsant activity administered intra peritoneally to mouse for toxicity at 0.5 hr with dose of 100 mg/kg; 1/8= No of animals exhibiting toxicity /No of animals tested; format: organism-based; set-up: dose 100 mg/kg; conditions: in vivo, ip
[26] = tested on: Mus musculus; assay: Anti convulsant activity administered intra peritoneally to mouse at maximal electroshock test at 0.5 h after the drug administered with dose of 300 mg/kg; 0/1= No of animals protected /No of animals tested; format: functional
[27] = tested on: Rattus norvegicus; assay: Anticonvulsant activity after oral administration of 100 mg/kg dose after 1 hr in rats; + means 25% of the animals protected; format: functional, organism-based; set-up: dose 100 mg/kg; outline: as §2
[28] = tested on: Rattus norvegicus; assay: Anticonvulsant activity administered orally to rat at subcutaneous metrazol test; format: functional
[29] = tested on: Mus musculus; assay: Anticonvulsant activity administered intra peritoneally to mouse at subcutaneous metrazol test; format: functional; conditions: sc
[30] = Anti convulsant activity administered intra peritoneally to mouse for toxicity at 4 hr with dose of 100 mg/kg; 0/4= No of animals exhibiting toxicity /No of animals tested; format: organism-based; set-up: dose 100 mg/kg; conditions: in vivo, ip
[31] = tested on: Rattus norvegicus; assay: Anticonvulsant activity after oral administration of 50 mg/kg dose after 30 min in rats; ++ means 50% of the animal protected; format: functional, organism-based; set-up: dose 50 mg/kg; outline: as §1
[32] = tested on: Mus musculus; assay: Anti convulsant activity administered intra peritoneally to mouse at maximal electroshock test at 4 hr after the drug administered with dose of 300 mg/kg; 1/1= No of animals protected /No of animals tested; format: functional
[33] = tested on: Rattus norvegicus; assay: Anticonvulsant activity after oral administration of 125 mg/kg dose after 30 min in rats;++ means 50% of the animals protected; format: functional, organism-based; set-up: dose 125 mg/kg; outline: as §2
[34] = tested on: Rattus norvegicus; assay: Anticonvulsant activity after oral administration of 50 mg/kg dose after 1 hr in rats;+means 25% of the animals protected; format: functional, organism-based; set-up: dose 50 mg/kg; outline: as §2
[35] = tested on: Rattus norvegicus; assay: Anticonvulsant activity after oral administration of 50 mg/kg dose after 2 hr in rats; +++ means 75% of the animal is protected; format: functional, organism-based; set-up: dose 50 mg/kg; outline: as §2

| SMILES | Toxicity [1] | Activity [2] | Activity [4] | Activity [5] | Activity [6] | Activity [7] | Activity [8] | Activity [9] | Activity [10] | Toxicity [11] | Activity [13] | Activity [14] | Activity [16] | Toxicity [18] | Toxicity [20] | Activity [23] | Toxicity [25] | other results |
| --- | --- | --- | --- | --- | --- | --- | --- | --- | --- | --- | --- | --- | --- | --- | --- | --- | --- | --- |
| CC1(C)C(C(=O)NC2CC2)C1(C)C | 0 | 0 | 0 | 0 | 0 | 0 | 0 | 0 | 1 | 1 | 0 | 0 | 0 | 0 | 0 | 0 |  | Activity [3]: 25% of animal protected; Activity [12]: 25% of animal protected; Activity [15]: 25% of animal protected; Activity [17]: 25% of animal protected; Activity [19]: 25% of animal protected; Toxicity [21]: 4; Toxicity [22]: 0 |
| CN(CCO)C(=O)C1C(C)(C)C1(C)C | 0 | 0 | 0 | 0 | 0 | 0 | 0 | 0 |  | 1 | 0 | 0 | 0 | 0 | 0 | 0 | 1 | Toxicity [24]: 2; Activity [26]: 0; Activity [27]: 25% of the animals protected |
| CCCC(CCC)C(=O)O [VALPROIC ACID] |  |  |  |  |  |  |  |  |  |  |  |  |  |  |  |  |  | ED50 [28]: 646 mg/kg; ED50 [29]: 220 mg/kg |
| CN(C)C(=O)NC(=O)C1C(C)(C)C1(C)C | 0 | 0 | 0 | 0 |  | 0 | 0 | 0 | 1 |  |  | 0 | 0 | 0 | 0 | 0 | 1 | Toxicity [30]: 0; Activity [31]: 25% of the animals protected; Activity [32]: 1; Activity [33]: 25% of the animals protected; Activity [34]: 25% of the animals protected; Activity [35]: 25% of the animals protected |
